Measured values published in publication PMC3475257 (The FASEB Journal, 2012).

System: fully infectious HXB2 HIV‐1
Assay: HXB2 virus infectivity assay
Format: cell-based
Conditions: up to 1 μM, TZM‐bl cells
Method in brief: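 TZM-bl reporter cells were seeded at 2×10^4 cells/well in 10% serum DMEM and left to adhere 18-24 h at 37°C. Medium was then swapped for serum-free DMEM containing 40 μg/ml DEAE-dextran. Test compound was added, followed by concentrated HXB2 stock diluted in the same medium. Infection ran 18 h at 37°C, with a luciferase (Steady-Glo) read-out.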

SMILES: CCCCCCCCCCCCCCC[C@@H](O)[C@@H](N)CO [sphinganine, D‐erythrodihydrosphingosine]
- Effect of sphinganine alone on viral infectivity: did not affect viral infectivity
